Measured values from the M2OR odorant receptor database.
Positions count from the first letter of the chain named.

Assays:
Conditions in all cases: stereoisomer not certain
OR7A5 M81I = system: T1, OR7A5 M81I
T1 sequence (whole entry): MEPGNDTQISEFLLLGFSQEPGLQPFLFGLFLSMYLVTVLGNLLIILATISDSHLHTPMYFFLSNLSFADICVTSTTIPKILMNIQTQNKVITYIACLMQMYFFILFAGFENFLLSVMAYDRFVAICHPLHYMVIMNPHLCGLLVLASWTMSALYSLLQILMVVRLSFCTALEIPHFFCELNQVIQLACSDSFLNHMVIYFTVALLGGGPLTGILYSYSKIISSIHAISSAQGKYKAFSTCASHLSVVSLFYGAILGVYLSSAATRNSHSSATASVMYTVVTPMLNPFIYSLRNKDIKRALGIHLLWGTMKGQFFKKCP
Method in brief: (§1)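 Whether a receptor–molecule pair is responsive (active) rests on the original authors' judgment that its measured signal was statistically different from baseline. Pairs without that judgment are non-responsive (inactive). Sources used varied assay methods, commonly transient luciferase assays in mammalian cell lines.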

OR7C1 (Homo sapiens) = target: T2, OR7C1 (Homo sapiens) (UniProt O76099)
T2 sequence (whole entry): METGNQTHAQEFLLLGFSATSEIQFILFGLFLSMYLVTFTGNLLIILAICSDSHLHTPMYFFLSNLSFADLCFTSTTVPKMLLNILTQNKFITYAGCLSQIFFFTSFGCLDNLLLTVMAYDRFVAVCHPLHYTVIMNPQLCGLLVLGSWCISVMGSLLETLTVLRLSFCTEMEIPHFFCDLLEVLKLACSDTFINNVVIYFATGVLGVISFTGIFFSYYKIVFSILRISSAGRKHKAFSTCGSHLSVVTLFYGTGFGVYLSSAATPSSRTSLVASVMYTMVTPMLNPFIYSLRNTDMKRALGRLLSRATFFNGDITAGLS
Method in brief: as §1

OR7C1 V126I E171K = system: T3, OR7C1 V126I E171K
T3 sequence (whole entry): T2 sequence (whole entry) with V126I, E171K
Method in brief: as §1

OR7C2 (Homo sapiens) = target: T4, OR7C2 (Homo sapiens) (UniProt O60412)
T4 sequence (whole entry): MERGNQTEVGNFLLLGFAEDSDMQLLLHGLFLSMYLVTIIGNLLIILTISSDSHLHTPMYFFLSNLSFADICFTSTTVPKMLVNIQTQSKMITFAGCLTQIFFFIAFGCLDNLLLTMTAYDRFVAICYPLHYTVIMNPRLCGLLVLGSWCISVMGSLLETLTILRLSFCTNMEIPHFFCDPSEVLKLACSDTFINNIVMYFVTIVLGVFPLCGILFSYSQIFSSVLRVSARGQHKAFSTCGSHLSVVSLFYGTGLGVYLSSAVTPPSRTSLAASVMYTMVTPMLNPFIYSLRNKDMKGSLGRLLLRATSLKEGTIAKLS
Method in brief: as §1

OR7D2 (Homo sapiens) = target: T5, OR7D2 (Homo sapiens) (UniProt Q96RA2)
T5 sequence (whole entry): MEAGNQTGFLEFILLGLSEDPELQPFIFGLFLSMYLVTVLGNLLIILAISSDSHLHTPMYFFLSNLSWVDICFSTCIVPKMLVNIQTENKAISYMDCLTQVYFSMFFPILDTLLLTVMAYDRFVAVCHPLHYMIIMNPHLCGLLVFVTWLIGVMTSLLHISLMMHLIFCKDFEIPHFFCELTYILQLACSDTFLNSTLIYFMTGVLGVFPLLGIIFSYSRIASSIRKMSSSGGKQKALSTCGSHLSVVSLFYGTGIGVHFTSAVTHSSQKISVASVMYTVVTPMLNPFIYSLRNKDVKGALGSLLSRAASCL
Method in brief: as §1

OR7D4 (Homo sapiens) = target: T6, OR7D4 (Homo sapiens) (UniProt Q8NG98)
T6 sequence (whole entry): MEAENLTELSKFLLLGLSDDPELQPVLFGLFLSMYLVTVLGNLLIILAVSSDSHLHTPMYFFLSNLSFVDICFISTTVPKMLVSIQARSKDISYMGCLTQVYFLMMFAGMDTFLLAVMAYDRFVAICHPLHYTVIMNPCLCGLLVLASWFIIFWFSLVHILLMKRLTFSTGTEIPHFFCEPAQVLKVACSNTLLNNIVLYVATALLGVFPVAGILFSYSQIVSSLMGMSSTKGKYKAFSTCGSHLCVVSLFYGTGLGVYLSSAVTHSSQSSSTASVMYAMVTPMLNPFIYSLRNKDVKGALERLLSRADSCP
Method in brief: as §1

OR7D4 R88W = system: T7, OR7D4 R88W
T7 sequence (whole entry): T6 sequence (whole entry) with R88W
Method in brief: as §1

OR7D4 = system: T8, OR7D4
T8 sequence (whole entry): T6 sequence (whole entry) with R88W, T133M
Method in brief: as §1

OR7E24 (Homo sapiens) = target: T9, OR7E24 (Homo sapiens) (UniProt Q6IFN5)
T9 sequence (whole entry): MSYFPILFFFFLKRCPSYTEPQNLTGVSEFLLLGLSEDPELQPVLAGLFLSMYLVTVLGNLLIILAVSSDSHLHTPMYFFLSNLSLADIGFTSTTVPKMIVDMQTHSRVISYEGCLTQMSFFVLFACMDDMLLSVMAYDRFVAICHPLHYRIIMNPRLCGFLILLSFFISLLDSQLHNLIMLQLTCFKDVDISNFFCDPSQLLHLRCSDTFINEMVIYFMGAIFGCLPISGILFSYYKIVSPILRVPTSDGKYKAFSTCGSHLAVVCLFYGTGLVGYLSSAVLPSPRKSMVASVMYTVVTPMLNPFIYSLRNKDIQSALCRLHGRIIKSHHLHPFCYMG
Method in brief: as §1

OR7G1 (Homo sapiens) = target: T10, OR7G1 (Homo sapiens) (UniProt Q8NGA0)
T10 sequence (whole entry): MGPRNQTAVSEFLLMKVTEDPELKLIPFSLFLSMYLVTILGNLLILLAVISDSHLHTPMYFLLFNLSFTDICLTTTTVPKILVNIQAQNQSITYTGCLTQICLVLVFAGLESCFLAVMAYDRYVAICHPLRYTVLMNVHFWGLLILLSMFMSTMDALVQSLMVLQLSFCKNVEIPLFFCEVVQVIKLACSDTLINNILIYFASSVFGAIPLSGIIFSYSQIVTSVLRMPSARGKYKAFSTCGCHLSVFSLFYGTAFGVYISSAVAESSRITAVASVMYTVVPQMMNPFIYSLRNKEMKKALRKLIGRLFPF
Method in brief: as §1

OR7G2 = system: T11, OR7G2
T11 sequence (whole entry): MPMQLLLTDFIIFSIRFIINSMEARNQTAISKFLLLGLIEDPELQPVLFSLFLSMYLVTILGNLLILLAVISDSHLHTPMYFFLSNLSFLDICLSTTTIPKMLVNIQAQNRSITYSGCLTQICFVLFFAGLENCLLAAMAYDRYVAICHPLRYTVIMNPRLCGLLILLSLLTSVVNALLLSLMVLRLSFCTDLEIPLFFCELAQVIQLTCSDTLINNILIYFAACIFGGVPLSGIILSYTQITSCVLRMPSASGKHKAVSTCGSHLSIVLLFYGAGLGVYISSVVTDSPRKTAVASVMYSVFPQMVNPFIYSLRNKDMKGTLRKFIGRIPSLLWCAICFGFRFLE
Method in brief: as §1

OR7G3 (Homo sapiens) = target: T12, OR7G3 (Homo sapiens) (UniProt Q8NG95)
T12 sequence (whole entry): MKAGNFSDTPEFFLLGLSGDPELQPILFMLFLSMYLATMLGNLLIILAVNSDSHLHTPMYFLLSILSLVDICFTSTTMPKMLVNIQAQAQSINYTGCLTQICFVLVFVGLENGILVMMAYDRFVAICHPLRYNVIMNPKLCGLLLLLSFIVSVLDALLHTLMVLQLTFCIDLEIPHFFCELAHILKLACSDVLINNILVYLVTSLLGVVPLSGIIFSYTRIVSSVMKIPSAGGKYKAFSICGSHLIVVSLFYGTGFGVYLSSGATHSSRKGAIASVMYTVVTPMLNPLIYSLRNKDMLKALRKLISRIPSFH
Method in brief: as §1

OR7G3 M29V = system: T13, OR7G3 M29V
T13 sequence (whole entry): T12 sequence (whole entry) with M29V
Method in brief: as §1

OR8A1 (Homo sapiens) = target: T14, OR8A1 (Homo sapiens) (UniProt Q8NGG7)
T14 sequence (whole entry): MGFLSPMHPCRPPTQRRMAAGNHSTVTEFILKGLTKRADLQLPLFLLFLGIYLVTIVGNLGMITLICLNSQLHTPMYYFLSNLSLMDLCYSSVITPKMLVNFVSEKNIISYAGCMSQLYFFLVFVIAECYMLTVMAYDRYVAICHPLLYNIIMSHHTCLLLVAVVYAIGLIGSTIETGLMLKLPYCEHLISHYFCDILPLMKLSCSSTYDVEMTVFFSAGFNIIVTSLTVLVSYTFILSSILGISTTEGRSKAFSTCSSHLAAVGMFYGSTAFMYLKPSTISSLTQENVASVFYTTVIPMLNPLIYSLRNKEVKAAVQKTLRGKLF
Method in brief: as §1

OR8B12 (Homo sapiens) = target: T15, OR8B12 (Homo sapiens) (UniProt Q8NGG6)
T15 sequence (whole entry): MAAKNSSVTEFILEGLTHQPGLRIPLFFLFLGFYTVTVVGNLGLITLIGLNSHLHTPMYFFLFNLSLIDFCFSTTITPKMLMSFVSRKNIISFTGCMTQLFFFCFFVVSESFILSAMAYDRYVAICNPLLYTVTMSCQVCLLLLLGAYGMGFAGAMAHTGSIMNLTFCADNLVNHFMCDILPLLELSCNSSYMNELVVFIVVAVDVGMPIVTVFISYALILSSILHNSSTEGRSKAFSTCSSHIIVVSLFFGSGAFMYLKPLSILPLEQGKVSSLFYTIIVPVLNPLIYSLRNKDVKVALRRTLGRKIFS
Method in brief: as §1

OR8B2 (Homo sapiens) = target: T16, OR8B2 (Homo sapiens) (UniProt Q96RD0)
T16 sequence (whole entry): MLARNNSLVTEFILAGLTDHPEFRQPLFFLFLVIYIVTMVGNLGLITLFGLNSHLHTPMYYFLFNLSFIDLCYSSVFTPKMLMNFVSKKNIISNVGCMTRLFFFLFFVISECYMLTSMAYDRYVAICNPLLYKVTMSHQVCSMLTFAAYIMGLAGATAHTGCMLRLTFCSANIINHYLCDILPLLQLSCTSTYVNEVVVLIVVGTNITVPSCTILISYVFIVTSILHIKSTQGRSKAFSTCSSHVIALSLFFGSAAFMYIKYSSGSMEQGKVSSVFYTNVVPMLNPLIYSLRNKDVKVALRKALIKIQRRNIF
Method in brief: as §1

OR8B2 L164F = system: T17, OR8B2 L164F
T17 sequence (whole entry): T16 sequence (whole entry) with L164F
Method in brief: as §1

OR8B2 S273F = system: T18, OR8B2 S273F
T18 sequence (whole entry): T16 sequence (whole entry) with S273F
Method in brief: as §1

OR8B3 (Homo sapiens) = target: T19, OR8B3 (Homo sapiens) (UniProt Q8NGG8)
T19 sequence (whole entry): T16 sequence (whole entry) with R24Q, I34V, T47I, N94Y, R100Q, T205I, T208M
Method in brief: as §1

OR7G2 (Homo sapiens) = target: T20, OR7G2 (Homo sapiens) (UniProt Q8NG99)
T20 sequence (whole entry): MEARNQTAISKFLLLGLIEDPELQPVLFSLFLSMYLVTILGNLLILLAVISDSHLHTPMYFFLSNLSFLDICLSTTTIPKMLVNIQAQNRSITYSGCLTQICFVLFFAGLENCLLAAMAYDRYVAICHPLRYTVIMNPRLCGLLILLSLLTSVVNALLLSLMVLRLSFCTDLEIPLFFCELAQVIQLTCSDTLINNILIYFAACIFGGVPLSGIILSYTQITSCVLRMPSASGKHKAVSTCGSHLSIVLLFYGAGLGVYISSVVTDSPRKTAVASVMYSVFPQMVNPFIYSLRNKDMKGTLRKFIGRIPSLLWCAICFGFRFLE
Method in brief: as §1
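Note: active if original authors judged signal statistically different from baseline.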

Row | Structure (SMILES) | odorant receptor agonist call (OR7A5 M81I) | odorant receptor agonist call (OR7C1 (Homo sapiens)) | odorant receptor agonist call (OR7C1 V126I E171K) | odorant receptor agonist call (OR7C2 (Homo sapiens)) | odorant receptor agonist call (OR7D2 (Homo sapiens)) | odorant receptor agonist call (OR7D4 (Homo sapiens)) | odorant receptor agonist call (OR7D4 R88W) | odorant receptor agonist call (OR7D4) | odorant receptor agonist call (OR7E24 (Homo sapiens)) | odorant receptor agonist call (OR7G1 (Homo sapiens)) | odorant receptor agonist call (OR7G2) | odorant receptor agonist call (OR7G3 (Homo sapiens)) | odorant receptor agonist call (OR7G3 M29V) | odorant receptor agonist call (OR8A1 (Homo sapiens)) | odorant receptor agonist call (OR8B12 (Homo sapiens)) | odorant receptor agonist call (OR8B2 (Homo sapiens)) | odorant receptor agonist call (OR8B2 L164F) | odorant receptor agonist call (OR8B2 S273F) | odorant receptor agonist call (OR8B3 (Homo sapiens)) | odorant receptor agonist call (OR7G2 (Homo sapiens))
1 | CC1=C(O)C(=O)C(C)O1 (stereo not drawn) | inactive | inactive | inactive | inactive | inactive | inactive | inactive | inactive | inactive | inactive | inactive | inactive | inactive | inactive | inactive | inactive | inactive | inactive | inactive | 
2 | CC1CCCCCCCCCCCCC(=O)C1 (stereo not drawn) |  | inactive |  | inactive | inactive | inactive |  |  | inactive | inactive |  | inactive |  | inactive | inactive | inactive |  |  | inactive | inactive
3 | CC(=O)c1c(C)c([N+](=O)[O-])c(C(C)(C)C)c([N+](=O)[O-])c1C |  | inactive |  | inactive | inactive | inactive |  |  | inactive | inactive |  | inactive |  | inactive | inactive | inactive |  |  | inactive | inactive
4 | Cc1cnc(C)c(C)n1 | inactive | inactive | inactive | inactive | inactive | inactive | inactive | inactive | inactive | inactive | inactive | inactive | inactive | inactive | inactive | inactive | inactive | inactive | inactive | 
5 | CCC1OC(C)=C(O)C1=O (stereo not drawn) | inactive | inactive | inactive | inactive | inactive | inactive | inactive | inactive | inactive | inactive | inactive | inactive | inactive | inactive | inactive | inactive | inactive | inactive | inactive | 
6 | CCC(S)C(C)CO (stereo not drawn) |  | inactive |  | inactive | inactive | inactive |  |  | inactive | inactive |  | inactive |  | inactive | inactive | inactive |  |  | inactive | inactive
7 | O=C1CCOc2ccccc21 |  |  |  |  |  |  |  |  |  |  |  |  |  |  |  | active |  |  |  | 
8 | CCC1OC(=O)C(O)=C1C (stereo not drawn) | inactive | inactive | inactive | inactive | inactive | inactive | inactive | inactive | inactive | inactive | inactive | inactive | inactive | inactive | inactive | inactive | inactive | inactive | inactive | 
